High-throughput results from PubChem.
Shown are actives, neighbours in structure and some others; about 9.8% of the full set was active somewhere.
WT yeast gro inh = growth inhibition of WT strain, primary screen, mitochondrial fusion inhibitor project, WT and mutant strains, chemical genetic; mitochondrial fusion phenotypic screen; inhibition, % at 10 µM; 190,000 compounds, 2.1% hits; AID 1362, 2008; in the data active = inhibition above about 58%; tested in S. cerevisiae
PMI activator = activators of human PMI, primary screen, biochemical, fluorescence intensity, near-Km mannose 6-phosphate; Mannose-6-phosphate isomerase (Homo sapiens), P34949; purified human PMI, coupled resazurin fluorescence, 20 min; stronger effect = higher value; 1 = vehicle control, 0 substrate-free wells; activation factor at 20 µM; 190,000 compounds, 0.005% hits; AID 1214, 2008;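 active = activation factor of 2 or more at 20 µM, relative to plate controls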
Lmaj promast = Leishmania major promastigote growth inhibition, primary screen; inhibition, % at 10 µM; Leishmania major promastigotes, resazurin fluorescence viability; 200,000 compounds, 9% hits; in the data active = inhibition above about 50%;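 note: promastigotes grown with compound for 44 hours at 28 °C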
Calpain2 inh = inhibitors of pig calpain II, primary screen, biochemical, fluorogenic peptide substrate, 1536-well | purified calpain II, 30 min | inhibition, % at 16 µM | 220,000 compounds, 0.37% hits;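 active = inhibition above about 50%, limit read from the data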
PMI act hi M6P = human PMI activators, high substrate, primary screen, biochemical, fluorescence intensity, near-saturating mannose 6-phosphate | 190,000 compounds, 0.34% hits | activation factor at 20 µM | coupled PMI enzyme assay, resazurin fluorescence, 20 min; stronger effect = higher value; 1 = untreated enzyme, 0 = substrate-free blank;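 active = activation factor of 2 or more at 20 µM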
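Test system: human phosphomannose isomerase with PGI, G6PDH, diaphorase coupling enzymes; Amount: PMI at 15 ng/mL final; Reagent: Mannose-6-phosphate 1.0 mM (near-saturating) plus 0.22 mM NADP+; Timing: 20 min, room temperature; Technique: resorufin fluorescence at Ex 544/Em 590 nm; Dosing: 20 µM single dose.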
Rad51 HR inh = human RAD51 strand exchange inhibitors, primary screen, biochemical, fluorescence; inhibition, % at 10 µM; hRad51 DNA strand exchange, fluorescence dequenching; AID 1385, 2008; DNA repair protein RAD51 homolog 1 (Homo sapiens), Q06609; 200,000 compounds, 0.085% hits;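 active = inhibition above 40% at the single screening dose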;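 note: 0% = DMSO control wells and 100% = blanks with heterologous ssDNA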
Target sequence (Q06609 whole entry, looked up): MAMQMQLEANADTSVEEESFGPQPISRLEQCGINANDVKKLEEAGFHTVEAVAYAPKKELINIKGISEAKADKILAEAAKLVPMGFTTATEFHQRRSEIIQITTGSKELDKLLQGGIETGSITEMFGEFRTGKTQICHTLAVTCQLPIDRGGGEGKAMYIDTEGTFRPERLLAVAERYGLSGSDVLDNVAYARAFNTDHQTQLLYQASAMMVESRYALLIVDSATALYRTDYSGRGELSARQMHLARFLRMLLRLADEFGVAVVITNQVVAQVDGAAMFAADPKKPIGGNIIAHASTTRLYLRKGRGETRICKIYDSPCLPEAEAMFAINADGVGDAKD
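Material: human Rad51–ssDNA filaments; Probe or stimulus: labelled 47-mer dsDNA for strand exchange; Doses: single 10 µM dose; Incubation: 37 °C 15-min filament assembly, 30-min compound preincubation, 15-min exchange; Technique: FRET fluorescence dequenching, excitation 485 nm, emission 520 nm; Measure: Fluorescence-based percent inhibition, control- and blank-normalised; Benchmarks: plate control and blank wells.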
L major 1uM = Leishmania major promastigote growth inhibition, confirmation, 1 µM repeat of primary hits | 1,100 compounds, 13% hits | L. major promastigote growth, resazurin fluorescence, 48 h | shares compounds with Lmaj promast | AID 1258, 2008 | inhibition, % at 1 µM;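 active = inhibition above about 50% in both repeat tests, limit read from the data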
Starred values were filed as active, the others as inactive.

Screening Cc1cc(C)n(-c2nc3ccccc3c(=O)n2OCC(=O)OCc2ccccc2)n1 returned WT yeast gro inh -6.7, PMI activator 1.1, Lmaj promast 92.0*, Calpain2 inh 32.8, PMI act hi M6P 1.1 and L major 1uM 11.3.
O=Cc1cccn1-c1sc2c(c1C(=O)O)CCCC2 was read as WT yeast gro inh -21.8, PMI activator 1.1, Lmaj promast 19.7, Calpain2 inh -10.2, PMI act hi M6P 1.1 and Rad51 HR inh -1.8.
Screening Cc1ccc(C(=O)NCC(=O)OC(C)C(=O)Nc2ccc(N(C)C)cc2)s1 (stereo not drawn) returned WT yeast gro inh -7.0, PMI activator 1, Lmaj promast 3.2, Calpain2 inh -8.8, PMI act hi M6P 1 and Rad51 HR inh -19.7.
CNC(=S)Nc1ccc(C(N)=O)cc1 was read as WT yeast gro inh -3.8, PMI activator 1, Lmaj promast -6.3, Calpain2 inh 18.0, PMI act hi M6P 0.9 and Rad51 HR inh 2.0.
`CCCCCCc1cc2cc(C(=O)Nc3ccc(OC)cc3)c(=O)oc2cc1O` gave WT yeast gro inh -11.5, PMI activator 0.9, Lmaj promast 19.4, Calpain2 inh -0.7 and PMI act hi M6P 1.
For Cc1ccc2cc(C)c(Sc3nnnn3-c3ccccc3)nc2c1 the results were WT yeast gro inh 8.9, PMI activator 0.9, Lmaj promast 60.3*, Calpain2 inh 14.5, PMI act hi M6P 0.9, Rad51 HR inh 2.8 and L major 1uM -17.9.
`CCN(CC)C(=O)n1cnc(-c2ccccc2)c1-c1ccccc1` gave WT yeast gro inh 7.7, PMI activator 1, Lmaj promast 69.0*, Calpain2 inh 6.3, PMI act hi M6P 1, Rad51 HR inh -4.2 and L major 1uM -11.8.
`CC(C)CC1(C)N=C(c2ccccc2)C(=S)N1` (stereo not drawn) gave WT yeast gro inh -8.9, PMI activator 1, Lmaj promast -2.5, Calpain2 inh -9.1, PMI act hi M6P 1 and Rad51 HR inh 7.1.
Screening CCC(c1nnnn1Cc1ccco1)N1CCN(C(=O)c2ccco2)CC1 (stereo not drawn) returned WT yeast gro inh 3.7, PMI activator 1.2, Lmaj promast 4.2, Calpain2 inh -7.1 and PMI act hi M6P 1.1.
`CCCCCCCCC[n+]1cccc2c3ccccc3ccc21` gave WT yeast gro inh 54.0, PMI activator 1, Lmaj promast 100.7*, Calpain2 inh -21.3, PMI act hi M6P 1.1, Rad51 HR inh 0.7 and L major 1uM 100.6*.
Screening O=c1[nH]c(=S)[nH]c2sccc12 returned WT yeast gro inh -16.8, PMI activator 1.1, Lmaj promast -12.7, Calpain2 inh 12.7, PMI act hi M6P 1.4 and Rad51 HR inh 5.8.
Screening Cc1ccc(OC(C)c2nnc(N)s2)cc1Cl (stereo not drawn) returned WT yeast gro inh 13.4, PMI activator 0.8, Lmaj promast 99.6*, Calpain2 inh 1.5, PMI act hi M6P 0.9 and L major 1uM -7.3.
`Cc1ccc(-c2cn(-c3ccccc3)c3[n+]2CCCS3)cc1` gave WT yeast gro inh 14.4, PMI activator 1, Lmaj promast 100.3*, Calpain2 inh -35.7, PMI act hi M6P 1 and L major 1uM 46.4.
N#C/C(=N\Nc1ccccc1)C(=N)N1CCCCCC1 was read as Calpain2 inh 18.3 and Rad51 HR inh -20.1.
O=S(=O)(Oc1ccccc1/C=N/n1cnnc1)c1ccccc1 was read as WT yeast gro inh -13.8, PMI activator 0.8, Lmaj promast 0.9, Calpain2 inh -3.8, PMI act hi M6P 0.6 and Rad51 HR inh 2.4.
For COc1ccc(C(=O)Nc2ccc3c(c2)C(=O)c2ccccc2C3=O)cc1OC the results were WT yeast gro inh -10.3, PMI activator 0.8, Lmaj promast -7.3, Calpain2 inh -5.5, PMI act hi M6P 0.8 and Rad51 HR inh -0.1.
Screening CCN(CC)CCNC(=O)Cc1nn(CC)c(=O)c2ccccc12 returned WT yeast gro inh -0.6, PMI activator 1.1, Lmaj promast -4.4, Calpain2 inh -4.3, PMI act hi M6P 1.1 and Rad51 HR inh -7.6.
Screening Cn1c(-c2ccc(-c3ccccc3)cc2)c[nH]c1=S returned WT yeast gro inh 0.6, PMI activator 1, Lmaj promast 57.2*, Calpain2 inh -47.8, PMI act hi M6P 1.1, Rad51 HR inh 1.3 and L major 1uM -3.7.
`COc1ccc(NC2=NC(=S)N(c3ccccc3C)C23CCCCC3)cc1` gave WT yeast gro inh 37.5, PMI activator 0.9, Lmaj promast 11.1, Calpain2 inh -7.6, PMI act hi M6P 0.9 and Rad51 HR inh -5.3.
For NS(=O)(=O)c1cccc(NC(=O)COC(=O)Cc2ccc(Cl)cc2)c1 the results were WT yeast gro inh -11.9, PMI activator 1.2, Lmaj promast -3.0, Calpain2 inh 23.3, PMI act hi M6P 1.1 and Rad51 HR inh -3.9.
For CCOC(=O)C1C(C(=O)OCC)C1(c1ccccc1)c1ccccc1 (stereo not drawn) the results were WT yeast gro inh 20.5, PMI activator 0.9, Lmaj promast 89.1*, Calpain2 inh -1.8, PMI act hi M6P 0.9, Rad51 HR inh 4.1 and L major 1uM -2.1.
CCOC(=O)N1CCN(C2OC(=O)c3ccccc32)CC1 (stereo not drawn) was read as WT yeast gro inh 12.8, PMI activator 0.9, Lmaj promast -5.0, Calpain2 inh 12.3 and PMI act hi M6P 0.9.
`CC(C)COC(=O)NCC12C=CC(O1)C1C(=O)N(c3ccc(Cl)cc3)C(=O)C12` (stereo not drawn) gave WT yeast gro inh -5.9, PMI activator 1.2, Lmaj promast -8.9, Calpain2 inh -7.9, PMI act hi M6P 1.4 and Rad51 HR inh 2.2.
Screening CC1=C(C(=O)Nc2cc(-c3cccc(F)c3)[nH]n2)C2(CCCCC2)OC1=O returned WT yeast gro inh -1.1, PMI activator 0.9, Lmaj promast 100.1*, Calpain2 inh -33.3, PMI act hi M6P 0.9, Rad51 HR inh -7.5 and L major 1uM 88.8*.
`CCc1c(C)sc(NC(=O)c2ccco2)c1C(=O)N1CCCCC1` gave WT yeast gro inh 13.6, PMI activator 0.8, Lmaj promast 52.7*, Calpain2 inh 8.4, PMI act hi M6P 0.8, Rad51 HR inh -2.7 and L major 1uM -4.6.
For CNc1nc(SCc2ccccc2)nc(N2CCOCC2)n1 the results were WT yeast gro inh 33.3, PMI activator 0.9, Lmaj promast 41.0, Calpain2 inh -8.4, PMI act hi M6P 1 and Rad51 HR inh -10.2.
Screening COCC(C)NC(=O)Cc1ccc(Cl)cc1 (stereo not drawn) returned WT yeast gro inh -6.8, PMI activator 0.9, Lmaj promast -4.6, Calpain2 inh -14.3 and PMI act hi M6P 1.
